ChEMBL document CHEMBL1155135, “Effect of Lamivudine on the plasma and intracellular pharmacokinetics of apricitabine, a novel nucleoside reverse transcriptase inhibitor, in healthy volunteers” (Antimicrob Agents Chemother, 2007)

How the values were obtained:
Homo sapiens [1] = assay: Cmin in healthy human PBMC assessed as intracellular lamivudine triphosphate level per 10^6 cells at 300 mg, po administered once daily for 4 days; conditions: in vivo, 96 h
Homo sapiens [2] = assay: Cmin in healthy human PBMC assessed as intracellular apricitabine triphosphate level per 10^6 cells at 300 mg, po once daily coadministered with 600 mg, po apricitabine twice daily for 4 days; type: ADME, organism-based; conditions: in vivo, 96 h
Homo sapiens [3] = assay: Tmax in healthy human PBMC assessed as intracellular apricitabine triphosphate level at 300 mg, po once daily coadministered with 600 mg, po apricitabine twice daily for 4 days; type: ADME, organism-based; conditions: in vivo, 96 h
Summary of the method: (§1)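 PBMC were isolated from triplicate day-4 blood samples taken 2, 4, 8, 12 and 24 h after the morning dose, then extracted in 70/30 methanol-Tris-HCl pH 7.4. Triphosphates were separated by anion-exchange SPE with KCl washes, eluted with 500 mM KCl, and dephosphorylated with alkaline phosphatase at 37°C. Quantitation used HPLC-MS/MS with a labelled triphosphate internal standard; LLOQ 0.0592 pmol/10^6 cells. Cmax/Tmax were read by inspection; t1/2 = ln2/λz.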

[4] = AUC (0 to 24 hrs) in healthy human at 300 mg, po administered once daily for 4 days; type: ADME, organism-based; set-up: dose 300 mg, time < 24 hr, route oral; conditions: plasma
Summary of the method: (§2)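 Healthy volunteers took each regimen in random order for 4 days, with washouts of at least 7 days. The day-4 morning dose followed a fast of at least 10 h. Plasma was drawn predose and 0.5–36 h after dosing, and urine was collected to 36 h; both were assayed by validated HPLC. Cmax/Tmax were read from the curves. CLT/F = dose/AUC, CLR = 24-h urinary amount/AUC0-24, Vz/F = dose/(λz·AUC), t1/2 = ln2/λz.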

Homo sapiens [5] = assay: Cmax in healthy human PBMC assessed as intracellular lamivudine triphosphate level per 10^6 cells at 300 mg, po administered once daily for 4 days; conditions: in vivo, 96 h
[6] = Tmax in healthy human at 300 mg, po once daily coadministered with 600 mg, po apricitabine twice daily for 4 days; type: ADME, organism-based; conditions: in vivo
Summary of the method: as §2

[7] = Tmax in healthy human at 300 mg, po administered once daily for 4 days; type: ADME, organism-based; conditions: in vivo
Summary of the method: as §2

Homo sapiens [8] = assay: Cmax in healthy human PBMC assessed as intracellular apricitabine triphosphate level per 10^6 cells at 300 mg, po once daily coadministered with 600 mg, po apricitabine twice daily for 4 days; type: ADME, organism-based, Blood; set-up: dose 300 mg, route oral; conditions: in vivo, 96 h
Summary of the method: as §1

Homo sapiens [9] = assay: AUC (0 to 12 hrs) in healthy human PBMC assessed as intracellular lamivudine triphosphate level per 10^6 cells at 300 mg, po administered once daily for 4 days; conditions: in vivo
Homo sapiens [10] = assay: Tmax in healthy human PBMC assessed as intracellular apricitabine triphosphate level at 300 mg, po administered once daily for 4 days; type: ADME, organism-based; conditions: in vivo, 96 h, in the assay text read “lamivudine” for “apricitabine”
Summary of the method: as §1

[11] = Cmax in healthy human at 300 mg, po administered once daily for 4 days; type: ADME, organism-based; set-up: dose 300 mg, route oral; conditions: in vivo
Summary of the method: as §2

[12] = AUC (0 to 24 hrs) in healthy human at 300 mg, po once daily coadministered with 600 mg, po apricitabine twice daily for 4 days; type: ADME, organism-based; set-up: time < 24 hr, dose 300 mg, route oral; conditions: plasma
Summary of the method: as §2

Homo sapiens [13] = assay: AUC (0 to 12 hrs) in healthy human PBMC assessed as intracellular lamivudine triphosphate level per 10^6 cells at 300 mg, po once daily coadministered with 600 mg, po apricitabine twice daily for 4 days; conditions: in vivo
[14] = Cmax in healthy human at 300 mg, po once daily coadministered with 600 mg, po apricitabine twice daily for 4 days; type: ADME, organism-based; set-up: dose 300 mg, route oral; conditions: in vivo
Summary of the method: as §2

[15] = Cmax in healthy human at 600 mg, po administered twice daily for 4 days; type: ADME, organism-based; set-up: dose 600 mg, route oral; conditions: in vivo
Summary of the method: as §2

Homo sapiens [16] = assay: AUC (0 to 12 hrs) in healthy human PBMC assessed as intracellular apricitabine triphosphate level per 10^6 cells at 600 mg, po administered twice daily for 4 days; type: ADME, organism-based; set-up: dose 600 mg, time < 12 hr, route oral; conditions: in vivo
Summary of the method: as §1

[17] = AUC (0 to 24 hrs) in healthy human at 600 mg, po twice daily coadministered with 300 mg, po Lamivudine once daily for 4 days; type: ADME, organism-based; set-up: dose 600 mg, time < 24 hr, route oral; conditions: plasma
Summary of the method: as §2

Homo sapiens [18] = assay: Apparent total oral clearance in healthy human at 600 mg, po twice daily coadministered with 300 mg, po Lamivudine once daily for 4 days; type: ADME, organism-based; conditions: in vivo, 96 h
Summary of the method: as §2

Homo sapiens [19] = assay: Cmin in healthy human PBMC assessed as intracellular apricitabine triphosphate level per 10^6 cells at 600 mg, po twice daily coadministered with 300 mg, po Lamivudine once daily for 4 days; type: ADME, organism-based; conditions: in vivo, 96 h
[20] = Cmax in healthy human at 600 mg, po twice daily coadministered with 300 mg, po Lamivudine once daily for 4 days; type: ADME, organism-based; set-up: dose 600 mg, route oral; conditions: in vivo
Summary of the method: as §2

Homo sapiens [21] = assay: Half life in healthy human PBMC assessed as intracellular apricitabine triphosphate level per 10^6 cells at 600 mg, po administered twice daily for 4 days; type: ADME, organism-based; conditions: in vivo, 96 h
Summary of the method: as §1

Homo sapiens [22] = assay: Tmax in healthy human PBMC assessed as intracellular apricitabine triphosphate level at 600 mg, po twice daily coadministered with 300 mg, po Lamivudine once daily for 4 days; type: ADME, organism-based; conditions: in vivo, 96 h
Summary of the method: as §1

Homo sapiens [23] = assay: Renal clearance in healthy human at 600 mg, po twice daily coadministered with 300 mg, po Lamivudine once daily for 4 days; type: ADME, organism-based, Kidney; conditions: in vivo, 96 h
Summary of the method: as §2

[24] = Apparent terminal half life in healthy human at 600 mg, po twice daily coadministered with 300 mg, po Lamivudine once daily for 4 days; type: ADME, organism-based; conditions: in vivo
Summary of the method: as §2

[25] = Renal clearance in healthy human at 600 mg, po administered twice daily for 4 days; type: ADME, organism-based, Kidney; conditions: in vivo, read-out: CL_renal (converted)
Summary of the method: as §2

Homo sapiens [26] = assay: AUC (0 to 12 hrs) in healthy human PBMC assessed as intracellular apricitabine triphosphate level per 10^6 cells at 600 mg, po twice daily coadministered with 300 mg, po Lamivudine once daily for 4 days; type: ADME, organism-based; set-up: time < 12 hr, dose 600 mg, route oral; conditions: in vivo
Summary of the method: as §1

[27] = AUC (0 to 24 hrs) in healthy human at 600 mg, po administered twice daily for 4 days; type: ADME, organism-based; set-up: dose 600 mg, time < 24 hr, route oral; conditions: plasma
Summary of the method: as §2

[28] = Tmax in healthy human at 600 mg, po twice daily coadministered with 300 mg, po Lamivudine once daily for 4 days; type: ADME, organism-based; conditions: in vivo
Summary of the method: as §2

Homo sapiens [29] = assay: Cmin in healthy human PBMC assessed as intracellular apricitabine triphosphate level per 10^6 cells at 600 mg, po administered twice daily for 4 days; type: ADME, organism-based; conditions: in vivo, 96 h
Homo sapiens [30] = assay: Ratio of Cmax to Cmin in healthy human PBMC assessed as intracellular apricitabine triphosphate level per 10^6 cells at 600 mg, po administered twice daily for 4 days; type: ADME, organism-based; conditions: in vivo, 96 h
[31] = Apparent total oral clearance in healthy human at 600 mg, po administered twice daily for 4 days; type: ADME, organism-based; conditions: in vivo
Summary of the method: as §2

Homo sapiens [32] = assay: Cmax in healthy human PBMC assessed as intracellular apricitabine triphosphate level per 10^6 cells at 600 mg, po administered twice daily for 4 days; type: ADME, organism-based, Blood; set-up: dose 600 mg, route oral; conditions: in vivo, 96 h
Summary of the method: as §1

[33] = Apparent terminal half life in healthy human at 600 mg, po administered twice daily for 4 days; type: ADME, organism-based; conditions: in vivo
Summary of the method: as §2

Homo sapiens [34] = assay: Ratio of Cmax to Cmin in healthy human PBMC assessed as intracellular apricitabine triphosphate level per 10^6 cells at 600 mg, po twice daily coadministered with 300 mg, po Lamivudine once daily for 4 days; type: ADME, organism-based; conditions: in vivo, 96 h
Homo sapiens [35] = assay: Volume of distribution at steady state in healthy human at 600 mg, po twice daily coadministered with 300 mg, po Lamivudine once daily for 4 days; type: ADME, organism-based; conditions: in vivo, 96 h
Summary of the method: as §2

Homo sapiens [36] = assay: Cmax in healthy human PBMC assessed as intracellular apricitabine triphosphate level per 10^6 cells at 600 mg, po twice daily coadministered with 300 mg, po Lamivudine once daily for 4 days; type: ADME, organism-based, Blood; set-up: dose 600 mg, route oral; conditions: in vivo, 96 h
Summary of the method: as §1

[37] = Tmax in healthy human at 600 mg, po administered twice daily for 4 days; type: ADME, organism-based; conditions: in vivo
Summary of the method: as §2

Homo sapiens [38] = assay: Volume of distribution at steady state in healthy human at 600 mg, po administered twice daily for 4 days; type: ADME, organism-based; conditions: in vivo, 96 h
Summary of the method: as §2

Homo sapiens [39] = assay: Half life in healthy human PBMC assessed as intracellular apricitabine triphosphate level per 10^6 cells at 600 mg, po twice daily coadministered with 300 mg, po Lamivudine once daily for 4 days; type: ADME, organism-based; conditions: in vivo, 96 h
Summary of the method: as §1

Homo sapiens [40] = assay: Tmax in healthy human PBMC assessed as intracellular apricitabine triphosphate level at 600 mg, po administered twice daily for 4 days; type: ADME, organism-based; conditions: in vivo, 96 h
Summary of the method: as §1

Nc1ccn([C@@H]2CS[C@H](CO)O2)c(=O)n1 [LAMIVUDINE]
Cmin_PBMC (Homo sapiens [1]): 4.35 pmol/10^6cells | Cmin_PBMC (Homo sapiens [2]): 4.52 pmol/10^6cells | Tmax (Homo sapiens [3]): 3.9 h | AUC at 24 h [4]: 15700 ng·h/mL | Cmax (Homo sapiens [5]): 9.83 pmol/10^6cells | Tmax [6]: 1.02 h | Tmax [7]: 1 h | Cmax (Homo sapiens [8]): 9.91 pmol/10^6cells | AUC (Homo sapiens [9]): 154 pmol·h/10^6 cells | Tmax (Homo sapiens [10]): 4.76 h | Cmax [11]: 3980 ng/mL | AUC at 24 h [12]: 15500 ng·h/mL | AUC (Homo sapiens [13]): 161 pmol·h/10^6 cells | Cmax [14]: 3810 ng/mL

Nc1ccn([C@H]2CO[C@@H](CO)S2)c(=O)n1 [APRICITABINE]
Cmax [15]: 7430 ng/mL | AUC (Homo sapiens [16]): 13.3 pmol·h/10^6 cells | AUC at 24 h [17]: 65600 ng·h/mL | CL/F (Homo sapiens [18]): 18.3 L/h | Cmin_PBMC (Homo sapiens [19]): 0.078 pmol/10^6cells | Cmax [20]: 7110 ng/mL | t1/2 (Homo sapiens [21]): 6.22 h | Tmax (Homo sapiens [22]): 3.14 h | CL renal (Homo sapiens [23]): 12.2 L/h | half-life [24]: 2.6 h | CL renal at 96 h [25]: 192 mL/min | AUC (Homo sapiens [26]): 1.98 pmol·h/10^6 cells | AUC at 24 h [27]: 70900 ng·h/mL | Tmax [28]: 1.55 h | Cmin_PBMC (Homo sapiens [29]): 0.6 pmol/10^6cells | Ratio (Homo sapiens [30]): 3.28 | CL/F [31]: 283 mL/min | Cmax (Homo sapiens [32]): 1.66 pmol/10^6cells | half-life [33]: 2.72 h | Ratio (Homo sapiens [34]): 3.54 | Vdss (Homo sapiens [35]): 67.9 L | Cmax (Homo sapiens [36]): 0.257 pmol/10^6cells | Tmax [37]: 1.76 h | Vdss (Homo sapiens [38]): 67.7 L | t1/2 (Homo sapiens [39]): 5.06 h | Tmax (Homo sapiens [40]): 3.52 h
